Source: PubChem
Most compounds without a hit are left out; they make up all but 1.5% or so of the library.
NSD2 HMT inh = NSD2 histone methyltransferase inhibitors, primary screen, biochemical, AlphaScreen, single concentration, set 2 | Histone-lysine N-methyltransferase NSD2 (Homo sapiens), O96028 | NSD2 peptide methylation, 120 min | inhibition, % at 12.5 µM | 310,000 compounds, 0.54% hits | AID 743445, 2014
Target sequence (O96028 whole entry, looked up): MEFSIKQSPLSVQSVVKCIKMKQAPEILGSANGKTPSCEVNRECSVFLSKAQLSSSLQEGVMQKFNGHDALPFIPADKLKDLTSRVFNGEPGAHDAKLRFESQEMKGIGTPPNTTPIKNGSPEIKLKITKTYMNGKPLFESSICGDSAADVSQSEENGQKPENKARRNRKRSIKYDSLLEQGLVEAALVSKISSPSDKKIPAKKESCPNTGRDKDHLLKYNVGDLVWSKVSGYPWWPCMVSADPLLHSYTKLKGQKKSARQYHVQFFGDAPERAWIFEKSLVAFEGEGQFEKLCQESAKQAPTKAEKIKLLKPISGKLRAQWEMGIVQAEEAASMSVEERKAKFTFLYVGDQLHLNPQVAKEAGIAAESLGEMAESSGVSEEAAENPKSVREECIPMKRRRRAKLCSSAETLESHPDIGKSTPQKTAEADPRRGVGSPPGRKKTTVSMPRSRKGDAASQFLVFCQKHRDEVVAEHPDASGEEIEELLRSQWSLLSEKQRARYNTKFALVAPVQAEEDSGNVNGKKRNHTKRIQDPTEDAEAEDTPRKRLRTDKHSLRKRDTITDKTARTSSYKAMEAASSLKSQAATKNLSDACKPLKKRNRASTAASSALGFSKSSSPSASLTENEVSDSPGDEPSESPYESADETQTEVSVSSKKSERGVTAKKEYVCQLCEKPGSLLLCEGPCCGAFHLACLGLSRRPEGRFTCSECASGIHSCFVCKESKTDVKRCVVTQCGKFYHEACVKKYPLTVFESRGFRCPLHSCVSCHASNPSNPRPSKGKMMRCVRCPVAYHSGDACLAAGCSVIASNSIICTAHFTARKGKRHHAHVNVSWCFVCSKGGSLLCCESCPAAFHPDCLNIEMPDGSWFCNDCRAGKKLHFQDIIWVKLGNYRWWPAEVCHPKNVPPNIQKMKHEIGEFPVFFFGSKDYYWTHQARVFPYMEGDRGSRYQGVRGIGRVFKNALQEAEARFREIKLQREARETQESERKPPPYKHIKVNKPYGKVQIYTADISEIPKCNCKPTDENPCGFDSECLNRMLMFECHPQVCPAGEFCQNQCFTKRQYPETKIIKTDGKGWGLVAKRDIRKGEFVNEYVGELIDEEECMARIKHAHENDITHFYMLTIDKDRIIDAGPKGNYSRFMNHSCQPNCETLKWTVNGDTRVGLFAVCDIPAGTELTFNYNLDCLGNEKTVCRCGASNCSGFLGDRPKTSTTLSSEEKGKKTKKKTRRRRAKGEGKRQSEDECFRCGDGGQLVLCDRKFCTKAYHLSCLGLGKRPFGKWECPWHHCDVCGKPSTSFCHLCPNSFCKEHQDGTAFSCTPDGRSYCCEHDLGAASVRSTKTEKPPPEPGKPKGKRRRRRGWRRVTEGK
DNMT1 block = human DNMT1 methyltransferase inhibitors, primary screen, biochemical, molecular beacon, fluorescence, HinP1I cleavage, uHTS; 360,000 compounds, 0.83% hits; inhibition (reported as % activation of signal), % at 10 µM; DNA (cytosine-5)-methyltransferase 1 (Homo sapiens), P26358
HCV NS3 hel inh = inhibitors of HCV NS3 helicase, primary screen, biochemical, Cy5 molecular beacon fluorescence; Hepatitis C virus NS3 helicase; NS3 helicase DNA unwinding; inhibition, % at 10.9 µM; 290,000 compounds, 0.56% hits;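 active = inhibition above the mean of all tested compounds plus 3 SD, set per campaign, cut at about 35% in these data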;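 also: 0% = DMSO wells and 100% = thioflavine S control wells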
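Compound dosing – single dose, 10.9 µM nominal final, DMSO 0.8% final · System – NS3 helicase fragment of HCV · Buffer or medium – MOPS pH 6.5, MgCl2, DTT, Tween20, BSA · Signal – Cy5 beacon fluorescence read at start and 1 h · Also added – annealed dual-labelled DNA beacon duplex, ATP-started · Schedule – 1 h at 25 °C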
CASP6 VEID inh = human caspase-6 inhibitors, primary screen, biochemical, VEID-R110 fluorescence, single point, set 2. P55212. purified caspase-6, Z-VEID-R110 cleavage fluorescence. 350,000 compounds, 0.53% hits. inhibition, % at 12.5 µM. AID 686996, 2013;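 active = mean inhibition across replicates at least about 35%, with every replicate also reaching that limit, limit read from the data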;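 also: 0% = median of neutral control wells and 100% = no fluorescence left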
DNMT1 inh conf = DNMT1 methyltransferase inhibitor retest, confirmation, biochemical, molecular beacon, fluorescence, single concentration; DNMT1 molecular beacon HinP1I cleavage; 2,300 compounds, 8% hits; shares compounds with DNMT1 block; inhibition, % at 10 µM;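 active = average inhibition of at least 30% in the single-concentration confirmation test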
DNMT1 interf = beacon fluorescence artifact counter-screen; DNMT1 molecular beacon spectral interference counterscreen, fluorescence 485/520; shares compounds with DNMT1 block; AID 602387; 2,300 compounds, 1% hits; activation (fluorescence interference), % at 10 µM;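 active = activation of at least 30% at 10 µM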;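 also: DNMT1 catalytic domain with a HinP1I cleavage step and a FAM/dabcyl DNA beacon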
Active calls of the source: *; · = no result given. Rule as the data show it, unless noted: active = inhibition above about 50%; inactive = the rest.

SMILES	NSD2 HMT inh	DNMT1 block	HCV NS3 hel inh	CASP6 VEID inh	DNMT1 inh conf	DNMT1 interf
CC(/C=N/NC(=O)c1ccc(Br)cc1)=C\c1ccccc1	0	50*	1	-4	1	2
Cc1ccc2nc(Nc3ccc4[nH]c(=O)[nH]c4c3)c(-n3nc(C)cc3C)nc2c1	1	51*	7	·	3	2
O=C(N/N=C/c1ccccc1F)c1cc2c(ccc3ccccc32)o1	0	82*	-16	0	6	0
CCn1nnc(NC(=O)CSc2ccc(Cl)cc2)n1	0	66*	7	31	5	2
COc1cc(NS(=O)(=O)c2ccc(OC)c(C)c2C)c(OC)cc1Cl	-5	-3	2	·	·	·
O=C(OCCc1cc2ccccc2c(=O)o1)c1ccc2c(c1)OCO2	·	71*	·	-2	1	1
O=C(CSc1nnc(SCc2ccccc2)s1)N/N=C/C=C\c1ccco1	5	88*	21	16	9	-1
O=C(Nc1ccc2c(c1)OCO2)c1cc2ncc(Br)cn2n1	10	59*	12	·	0	-2
COc1ccccc1CNC(=O)C[C@@H]1C=C[C@@H](NC(=O)CC2CC2)[C@@H](CO)O1	·	·	·	-3	·	·
Nc1c(C(=O)NCc2ccc3c(c2)OCO3)c2nc3ccccc3nc2n1CCCN1CCOCC1	-10	62*	-41	·	10	10
Cc1ccc(C(=O)CSc2nnc(-c3ccco3)n2Cc2ccccc2)cc1	-3	-5	-8	·	·	·
CCOc1cc(/C=N/Nc2ccccc2Cl)ccc1OCC(=O)O	3	58*	53*	25	4	5
CC(C)c1cn(CC[C@@H]2CC[C@H](N)[C@@H](CO)O2)nn1	·	·	·	1	·	·
C[C@H]1CN([C@@H](C)CO)C(=O)Cc2cc(NC(=O)Nc3ccccc3)ccc2O[C@H]1CN(C)C(=O)Nc1ccccc1	·	·	·	2	·	·
NC(=O)CC(NC(=O)Cc1ccc(Br)cc1)c1ccc(N2CCCCCCC2)c([N+](=O)[O-])c1 (stereo not drawn)	·	65*	11	-4	-1	2
C[C@H]1CN([C@@H](C)CO)C(=O)c2cc(-c3ccc(F)cc3)cnc2O[C@H]1CN(C)C(=O)NC1CCCC1	·	·	·	-2	·	·
O=C(Nc1ccccc1F)c1ccc(Br)o1	·	69*	0	·	1	-2
N#Cc1c(N)n(CCc2ccc(F)cc2)c2nc3ccccc3nc12	-1	71*	3	·	0	3
O=C(NNC(=O)c1cc2cc3ccccc3nc2s1)c1cccc(C(F)(F)F)c1	2	51*	-4	·	1	4
CC(C)(C)C(=O)Nc1nnc(CC(=O)NCc2ccccc2)s1	4	61*	10	5	7	4
CCNC(=O)C[C@@H]1CC[C@@H]2[C@H](COc3ccc(NC(=O)Nc4ccccc4Cl)cc3C(=O)N2C)O1	·	·	·	1	·	·
N#Cc1c(-c2ccccc2)cc(-c2ccc3c(c2)OCO3)[nH]c1=O	-3	18	·	1	·	·
O=C(NC1CCCCC1)C(c1ccc(F)cc1)N(CCc1ccccc1)C(=O)CN1C(=O)c2ccccc2S1(=O)=O (stereo not drawn)	-1	59*	20	-6	5	2
CO[C@H]1CN(C)C(=O)c2ccc(NC(=O)c3ccc(F)cc3)cc2OC[C@H](C)N(C)C[C@@H]1C	·	·	·	0	·	·
CCCCn1c(N)c(N(CCC(C)C)C(=O)c2ccc(-c3ccc([N+](=O)[O-])cc3)o2)c(=O)[nH]c1=O	1	84*	·	-1	0	7
SMILES	NSD2 HMT inh	DNMT1 block	HCV NS3 hel inh	CASP6 VEID inh	DNMT1 inh conf	DNMT1 interf
CN(C)c1ccc(/C=N/NC(=O)c2ccc(CN3C(=O)c4cccc5cccc3c45)cc2)cc1	·	·	-12	·	·	·
Cc1ccc(-n2nc3c4c(cccc4c2=O)-c2ccccc2-3)cc1	-2	52*	-5	·	2	0
O=C(Nc1ccccc1)N1CCCCN2[C@@H](CO)[C@H](c3ccc(C#Cc4cccnc4)cc3)[C@@H]2C1	·	·	·	-1	·	·
C=CCc1cc(Cl)ccc1OCCOCCNC(C)CC (stereo not drawn)	6	1	-21	-2	·	·
COc1ccc(N2C3=C(C(=O)CC(C)(C)C3)C(c3ccccc3OC)C3=C2CC(C)(C)CC3=O)cc1	-7	-8	-5	4	·	·
COc1ccc(C2CC(c3ccccc3C(F)(F)F)=NN2c2ccc(S(N)(=O)=O)cc2)cc1 (stereo not drawn)	·	65*	·	-4	15	12
Nc1nnnn1/N=C/c1ccccc1OCc1ccc(Cl)cc1Cl	0	52*	2	-1	7	5
C[C@@H]1CN([C@H](C)CO)S(=O)(=O)c2ccc(C3=CCCC3)cc2O[C@H]1CN(C)Cc1ccncc1	·	·	·	0	·	·
COc1ccccc1NC(=O)C(C)OC(=O)C1CC(=O)N(c2ccc3c(c2)OCCO3)C1 (stereo not drawn)	25	2	-10	1	·	·
CO[C@@H]1CN(C)C(=O)c2ccc(NC(=O)C3CCCC3)cc2OC[C@@H](C)N(CCC(F)(F)F)C[C@@H]1C	·	·	·	-7	·	·
CC(C)NC(=O)Nc1ccc2c(c1)C(=O)N([C@H](C)CO)C[C@H](C)[C@H](CN(C)Cc1ccc(C(=O)O)cc1)OCCCC[C@H](C)O2	·	·	·	-1	·	·
Cc1ccnc(NC(=O)COC(=O)C23CC4CC(CC(C4)C2)C3)n1	·	70*	12	19	11	1
O=C(CCCCCCCC(=O)c1ccccc1)c1ccccc1	-5	-3	0	3	·	·
O=C(CCc1ccc(S(=O)(=O)N2CCOCC2)cc1)OCc1nc2ccccc2s1	-3	99*	-1	·	8	8
C/C=C/c1cccc(-c2nc(C(=O)NCCC)cc3c2[C@H](CCO)N([S@@](=O)C(C)(C)C)C3)c1	·	·	·	-2	·	·
CCCNC(=O)N1CC2(CN(Cc3ccc(F)cc3)C2)c2c([nH]c3cc(OC)ccc23)[C@H]1CO	·	·	·	-1	·	·
Cc1nnc(SCC(=O)NC(=O)NCc2ccco2)n1Cc1ccccc1	·	66*	9	·	3	4
O=[N+]([O-])c1cc(-c2ccccc2)cc([N+](=O)[O-])c1O	14	4	·	6	·	·
COc1ccccc1NC(=O)N(C)C[C@@H]1Oc2ncc(C#CC(C)C)cc2C(=O)N([C@@H](C)CO)C[C@H]1C	·	·	·	-2	·	·
Cc1ccccc1CC(=O)NCCN1CCCCC1	-1	80*	0	-2	0	3
